The values below come from ChEMBL document CHEMBL1138661, “Design, synthesis, and structure-activity relationship studies of 3,4,6-triphenylpyran-2-ones as selective cyclooxygenase-2 inhibitors” (J Med Chem, 2004).

SMILES strings stand for the structures.

Assay [1] has as its target T1, Prostaglandin G/H synthase 1 (Ovis aries, UniProt P05979).
T1 sequence (P05979 whole entry): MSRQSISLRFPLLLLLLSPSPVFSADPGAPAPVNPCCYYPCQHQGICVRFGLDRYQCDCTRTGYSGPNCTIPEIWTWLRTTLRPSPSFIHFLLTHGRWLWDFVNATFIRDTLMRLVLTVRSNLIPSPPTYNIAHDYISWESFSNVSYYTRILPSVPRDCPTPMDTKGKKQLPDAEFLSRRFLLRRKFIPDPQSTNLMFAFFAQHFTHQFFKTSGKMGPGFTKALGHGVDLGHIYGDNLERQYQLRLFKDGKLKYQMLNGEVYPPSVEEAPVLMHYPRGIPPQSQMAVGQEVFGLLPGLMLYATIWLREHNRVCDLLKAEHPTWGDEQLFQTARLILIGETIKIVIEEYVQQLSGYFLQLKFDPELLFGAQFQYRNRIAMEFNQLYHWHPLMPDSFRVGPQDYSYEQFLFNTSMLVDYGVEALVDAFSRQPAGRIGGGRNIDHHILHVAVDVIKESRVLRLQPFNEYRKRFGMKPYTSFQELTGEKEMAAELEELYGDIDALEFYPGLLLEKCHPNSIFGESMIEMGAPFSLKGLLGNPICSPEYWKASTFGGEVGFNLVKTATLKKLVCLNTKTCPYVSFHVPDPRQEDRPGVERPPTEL
Nature of the assay: Inhibition of ovine Prostaglandin G/H synthase 1. The method in brief:
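Ovine COX-1 with heme in 0.1 M Tris-HCl pH 8.0, 5 mM EDTA, 2 mM phenol. Test drug from DMSO stock at 0.001–100 μM final, preincubated 5 min at 37 °C. Arachidonic acid added, stopped with 1 M HCl after 2 min. IC50 from concentration–inhibition curve, duplicate determinations.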

Assay [2] is filed under the species Rattus norvegicus. Nature of the assay: Percent inhibition of analgesic activity in a rat model 4% NaCl-induced abdominal constriction assay at 30 min. The class given is functional, Abdomen. The method in brief: (§1)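 Male Sprague-Dawley rats given test compound orally at 5 mg/kg. Writhing (abdominal constriction) induced by 4% NaCl. Inhibition of writhing scored at 30 or 60 min after dosing. Mean ± SEM, n = 4-6.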

Assay [3] is filed under the species Rattus norvegicus. Kind of assay: Percent inhibition of analgesic activity in a rat model 4% NaCl-induced abdominal constriction assay at 60 min. In kind it is functional, Abdomen. In a few lines: as §1
Assay [4] has as its target T2, Prostaglandin G/H synthase 2 (Rattus norvegicus) (UniProt P35355).
T2 sequence (whole entry): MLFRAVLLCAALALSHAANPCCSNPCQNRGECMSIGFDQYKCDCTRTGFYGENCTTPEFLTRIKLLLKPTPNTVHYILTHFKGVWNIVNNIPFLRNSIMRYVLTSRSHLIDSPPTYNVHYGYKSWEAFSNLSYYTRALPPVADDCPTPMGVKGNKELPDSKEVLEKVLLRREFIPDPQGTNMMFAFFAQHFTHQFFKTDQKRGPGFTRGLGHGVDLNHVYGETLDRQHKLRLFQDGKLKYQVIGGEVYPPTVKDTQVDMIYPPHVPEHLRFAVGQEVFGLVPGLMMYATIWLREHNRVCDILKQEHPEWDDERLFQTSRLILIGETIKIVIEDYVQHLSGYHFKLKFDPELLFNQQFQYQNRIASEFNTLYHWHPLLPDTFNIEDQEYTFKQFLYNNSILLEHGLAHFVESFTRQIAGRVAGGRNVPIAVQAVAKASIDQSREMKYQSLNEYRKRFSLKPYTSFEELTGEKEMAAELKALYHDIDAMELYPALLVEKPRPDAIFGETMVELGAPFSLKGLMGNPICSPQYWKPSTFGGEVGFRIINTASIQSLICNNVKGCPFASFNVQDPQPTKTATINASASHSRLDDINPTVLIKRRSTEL

Usually IC50 stands for the concentration that inhibits the measured activity by half. The low end stands for greater potency in that assay, the high end for weaker potency in that assay. In assay [1], `Cc1ccc(-c2cc(-c3ccccc3)c(-c3ccc(S(C)(=O)=O)cc3)c(=O)o2)cc1` registered an IC50 of over 100 µM.

In assay [1], `COc1ccc(-c2cc(-c3ccc(S(C)(=O)=O)cc3)c(-c3ccc(F)cc3)c(=O)o2)cc1` displayed an IC50 of 10.7 µM. Same read-out and setting: for `CS(=O)(=O)c1ccc(-c2cc(-c3ccccc3)oc(=O)c2-c2cccnc2)cc1` the value was 3.2 µM.

On to `CS(=O)(=O)c1ccc(-c2cc(-c3ccc(C(F)(F)F)cc3)oc(=O)c2-c2ccccc2)cc1`, for which half-maximal inhibition in assay [1] (IC50) was put at 25.3 µM. Compared with the last molecule, the IC50 is about 7.9-fold higher.

As to `CSc1ccc(-c2cc(-c3ccc(F)cc3)c(-c3ccc(S(C)(=O)=O)cc3)c(=O)o2)cc1`, in assay [1], the IC50 is over 100 µM. `CSc1ccc(-c2cc(-c3ccccc3)c(-c3ccc(N=[N+]=[N-])cc3)c(=O)o2)cc1` gave an IC50 in assay [1] of 30 µM.

In turn, `CCc1ccc(-c2cc(-c3ccc(S(C)(=O)=O)cc3)c(-c3ccccc3)c(=O)o2)cc1` returned an IC50 in assay [1] of over 100 µM.

On to `CCOc1ccc(-c2cc(-c3ccccc3)c(-c3ccc(N=[N+]=[N-])cc3)c(=O)o2)cc1`, for which the IC50 in assay [1] was over 100 µM. The same measure, in the same setting: for `CS(=O)(=O)c1ccc(-c2c(-c3ccccc3)cc(-c3ccc(F)cc3)oc2=O)cc1` the value was over 100 µM. `CS(=O)(=O)c1ccc(-c2c(-c3ccccc3)cc(-c3ccccc3)oc2=O)cc1` came in with an IC50 in assay [1] of over 100 µM. As usually defined, the Inhibition is the share of the control response that was lost under treatment. A low value points to a response near the control. `CCOc1ccc(-c2cc(-c3ccccc3)c(-c3ccc(S(C)(=O)=O)cc3)c(=O)o2)cc1`: in assay [1], the IC50 is over 100 µM. Moreover, the Inhibition in assay [2] is listed as 58.3%; in assay [3], 75%. The molecule further returned an ID50 in assay [4] of 5.6 mg/kg. As to `CS(=O)(=O)c1ccc(-c2c(-c3cccnc3)cc(-c3ccccc3)oc2=O)cc1`, the IC50 in assay [1] came out at 3 µM.

In turn, `CSc1ccc(-c2cc(-c3ccc(S(C)(=O)=O)cc3)c(-c3ccccc3)c(=O)o2)cc1` displayed an IC50 in assay [1] of 31.2 µM. Still for that read-out and setting: for `CCOc1ccc(-c2cc(-c3ccc(F)cc3)c(-c3ccc(S(C)(=O)=O)cc3)c(=O)o2)cc1` the value was 3.2 µM. Molecule `Cc1ccc(-c2cc(C(F)(F)F)nn2-c2ccc(S(N)(=O)=O)cc2)cc1` [CELECOXIB] came in with an Inhibition in assay [2] of 69.33%.

As to `COc1ccc(-c2cc(-c3cccnc3)c(-c3ccc(S(C)(=O)=O)cc3)c(=O)o2)cc1`, the IC50 in assay [1] is 0.44 µM. In assay [1], `COc1ccc(-c2cc(-c3ccccc3)c(-c3ccc(S(C)(=O)=O)cc3)c(=O)o2)cc1` yielded an IC50 of over 100 µM. For the same molecule, the Inhibition in assay [2] is on record as 37.5%; in assay [3], 69%. In assay [4], this molecule came in with an ID50 of 19.2 mg/kg.

The molecule `CS(=O)(=O)c1ccc(-c2c(-c3ccccc3)cc(-c3ccc(C(F)(F)F)cc3)oc2=O)cc1` returned an IC50 in assay [1] of over 100 µM. Same read-out and setting: for `CS(=O)(=O)c1ccc(-c2cc(-c3ccccc3)c(-c3ccccc3)c(=O)o2)cc1` the value was over 100 µM; for `CCOc1ccc(-c2cc(-c3ccc(S(C)(=O)=O)cc3)c(-c3ccc(F)cc3)c(=O)o2)cc1`, 1.07 µM. Regarding `CS(=O)(=O)c1ccc(-c2c(-c3ccccc3)cc(-c3ccc(O)cc3)oc2=O)cc1`, the half-maximal inhibitory concentration (IC50) in assay [1] was over 100 µM.

For `COc1ccc(-c2cc(-c3ccccc3)c(-c3ccc(N=[N+]=[N-])cc3)c(=O)o2)cc1`, the IC50 in assay [1] is over 100 µM. For the same molecule, the Inhibition came out at 47.2% in assay [2] and 55.5% in assay [3]. Further, the ID50 in assay [4] came to 5.6 mg/kg.

Turning to `COc1ccc(-c2cc(-c3ccc(S(C)(=O)=O)cc3)c(-c3ccncc3)c(=O)o2)cc1`, the IC50 in assay [1] is over 100 µM. For the same molecule, the values for the Inhibition in assay [2] and in assay [3] were 58.3% and 55%, respectively. Moreover, in assay [4], the ID50 was 21.4 mg/kg.

Turning to `CS(=O)(=O)c1ccc(-c2c(-c3ccccc3)cc(-c3ccc(N)cc3)oc2=O)cc1`, it took 32.5 µM to reach half-maximal inhibition in assay [1] (IC50). The same measure, in the same setting: for `Cc1ccc(-c2cc(-c3ccc(S(C)(=O)=O)cc3)c(-c3ccccc3)c(=O)o2)cc1` the value was over 100 µM. Consider `CSc1ccc(-c2cc(-c3ccccc3)c(-c3ccc(S(C)(=O)=O)cc3)c(=O)o2)cc1`, for which the IC50 in assay [1] amounted to 37.7 µM. Further, the Inhibition in assay [2] was determined as 72%; in assay [3], 64.7%. The molecule further showed an ID50 in assay [4] of 7.9 mg/kg.

The molecule `CCc1ccc(-c2cc(-c3ccccc3)c(-c3ccc(S(C)(=O)=O)cc3)c(=O)o2)cc1` had an IC50 in assay [1] of over 100 µM.

With `CCOc1ccc(-c2cc(-c3ccc(S(C)(=O)=O)cc3)c(-c3ccccc3)c(=O)o2)cc1`, in assay [1], the IC50 came out at 31.6 µM. Consider `CS(=O)(=O)c1ccc(-c2cc(-c3ccc(F)cc3)oc(=O)c2-c2ccccc2)cc1`, for which the IC50 in assay [1] worked out at 11 µM. On the same count and under the same terms, the result for `COc1ccc(-c2cc(-c3ccc(S(C)(=O)=O)cc3)c(-c3cccnc3)c(=O)o2)cc1` reads 0.15 µM; that for `COc1ccc(-c2cc(-c3ccc(S(C)(=O)=O)cc3)c(-c3ccccc3)c(=O)o2)cc1`, 31.5 µM; that for `CS(=O)(=O)c1ccc(-c2cc(-c3ccccc3)oc(=O)c2-c2ccncc2)cc1`, over 100 µM. The same measure, in the same setting: for `CS(=O)(=O)c1ccc(-c2cc(-c3ccccc3)oc(=O)c2-c2ccccc2)cc1` the value was over 100 µM; for `COc1ccc(-c2cc(-c3ccc(F)cc3)c(-c3ccc(S(C)(=O)=O)cc3)c(=O)o2)cc1`, 20 µM.

Consider `CS(=O)(=O)c1ccc(-c2c(-c3ccccc3)cc(-c3ccc([N+](=O)[O-])cc3)oc2=O)cc1`, for which the IC50 in assay [1] was over 100 µM.
